{"source": "ChEMBL document CHEMBL5257059", "about": "“Pyridine-Based 1,2,4-Triazolo-Tethered Indole Conjugates Potentially Affecting TNKS and PI3K in Colorectal Cancer” (ACS Med Chem Lett, 2023)", "key": {"HT-29 [1]": {"tested_on": "HT-29", "experiment": "Induction of cell cycle arrest in human HT-29 cells assessed as accumulation of cells at G0/G1 phase at 1 uM incubated for 24 hrs by RNase/PI staining based flow cytometry analysis (reference value: 50.206%)", "format": "functional"}, "HT-29 [2]": {"tested_on": "HT-29", "experiment": "Induction of cell cycle arrest in human HT-29 cells assessed as accumulation of cells at S phase at 1 uM incubated for 24 hrs by RNase/PI staining based flow cytometry analysis (reference value: 17.934 %)", "format": "functional"}, "HT-29 [3]": {"tested_on": "HT-29", "experiment": "Induction of cell cycle arrest in human HT-29 cells assessed as accumulation of cells at subG1 phase at 1 uM incubated for 24 hrs by RNase/PI staining based flow cytometry analysis (reference value: 1.798%)", "format": "functional"}, "HT-29 [4]": {"tested_on": "HT-29", "experiment": "Induction of apoptosis in human HT29 cells assessed as increase in late apoptotic cells at 1 uM incubated for 24 hrs by annexin V/PI staining based flow cytometry analysis", "format": "functional, cell-based", "method_in_brief": "(§1)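 Annexin/PI double staining of HT-29 cells after 24 h exposure at 1, 2 or 4 μM. Flow cytometry gated early apoptotic, late apoptotic and necrotic populations, reported as % of cells. Comparison to untreated control used two-way ANOVA followed by Tukey's post hoc analysis.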"}, "HT-29 [5]": {"tested_on": "HT-29", "experiment": "Downregulation of beta-catenin protein expression in human HT-29 cells at 1 uM by immunostaining based confocal microscopic analysis", "format": "functional, cell-based"}, "HT-29 [6]": {"tested_on": "HT-29", "experiment": "Downregulation of TAB-182 protein expression in human HT-29 cells at 1 uM by immunostaining based confocal microscopic analysis", "format": "functional, cell-based"}, "HT-29 [7]": {"tested_on": "HT-29", "experiment": "Inhibition of GSK-3beta protein expression in human HT-29 cells at 1 uM incubated for 72 hrs by Western blot analysis", "format": "functional, cell-based"}, "HT-29 [8]": {"tested_on": "HT-29", "experiment": "Inhibition of phosphorylated PI3K-p85 protein expression in human HT-29 cells at 1 uM incubated for 72 hrs by Western blot analysis", "format": "functional, cell-based"}, "HT-29 [9]": {"tested_on": "HT-29", "experiment": "Inhibition of pan-AKT protein expression in human HT-29 cells at 1 uM incubated for 72 hrs by Western blot analysis", "format": "functional, cell-based"}, "HT-29 [10]": {"tested_on": "HT-29", "experiment": "Inhibition of AKT protein expression in human HT-29 cells at 1 uM incubated for 72 hrs by Western blot analysis", "format": "functional, cell-based"}, "HT-29 [11]": {"tested_on": "HT-29", "experiment": "Induction of cell cycle arrest in human HT-29 cells assessed as accumulation of cells at S phase at 2 uM incubated for 24 hrs by RNase/PI staining based flow cytometry analysis (reference value: 17.934 %)", "format": "functional"}, "HT-29 [12]": {"tested_on": "HT-29", "experiment": "Induction of cell cycle arrest in human HT-29 cells assessed as accumulation of cells at subG1 phase at 2 uM incubated for 24 hrs by RNase/PI staining based flow cytometry analysis (reference value: 1.798%)", "format": "functional"}, "HT-29 [13]": {"tested_on": "HT-29", "experiment": "Induction of apoptosis in human HT29 cells assessed as increase in late apoptotic cells at 2 uM incubated for 24 hrs by annexin V/PI staining based flow cytometry analysis", "format": "functional, cell-based", "method_in_brief": "as §1"}, "HT-29 [14]": {"tested_on": "HT-29", "experiment": "Induction of ROS generation in human HT-29 cells at 2 uM by CM-H2DCFDA fluorescent probe based flow cytometry analysis (reference value: 0.528%)", "format": "functional"}, "HT-29 [15]": {"tested_on": "HT-29", "experiment": "Inhibition of APC protein expression in human HT-29 cells at 2 uM incubated for 72 hrs by Western blot analysis", "format": "functional, cell-based"}, "HT-29 [16]": {"tested_on": "HT-29", "experiment": "Inhibition of beta-actin protein expression in human HT-29 cells at 2 uM incubated for 72 hrs by Western blot analysis", "format": "functional, cell-based"}, "HT-29 [17]": {"tested_on": "HT-29", "experiment": "Inhibition of TAB-182 protein expression in human HT-29 cells at 2 uM incubated for 72 hrs by Western blot analysis", "format": "functional, cell-based"}, "HT-29 [18]": {"tested_on": "HT-29", "experiment": "Inhibition of pan-AKT protein expression in human HT-29 cells at 2 uM incubated for 72 hrs by Western blot analysis", "format": "functional, cell-based"}, "HT-29 [19]": {"tested_on": "HT-29", "experiment": "Inhibition of AKT protein expression in human HT-29 cells at 2 uM incubated for 72 hrs by Western blot analysis", "format": "functional, cell-based"}, "HT-29 [20]": {"tested_on": "HT-29", "experiment": "Induction of cell cycle arrest in human HT-29 cells assessed as accumulation of cells at S phase at 4 uM incubated for 24 hrs by RNase/PI staining based flow cytometry analysis (reference value: 17.934 %)", "format": "functional"}, "HT-29 [21]": {"tested_on": "HT-29", "experiment": "Induction of mitochondrial ROS generation in human HT-29 cells at 4 uM by MitoSOX red dye based flow cytometry analysis", "format": "functional, cell-based", "method_in_brief": "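Mitochondrial superoxide in HT-29 cells was read with the mitochondria-localizing MitoSOX Red probe after treatment at 1, 2 or 4 μM. Flow cytometry histograms were acquired on 10,000 cells, and results were expressed as mean fluorescence intensity. Versus control, significance was tested by one-way ANOVA with Tukey's post hoc test.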"}, "[22]": {"target": "Phosphatidylinositol 3-kinase regulatory subunit alpha (Homo sapiens) (UniProt P27986)", "sequence (P27986 whole entry)": "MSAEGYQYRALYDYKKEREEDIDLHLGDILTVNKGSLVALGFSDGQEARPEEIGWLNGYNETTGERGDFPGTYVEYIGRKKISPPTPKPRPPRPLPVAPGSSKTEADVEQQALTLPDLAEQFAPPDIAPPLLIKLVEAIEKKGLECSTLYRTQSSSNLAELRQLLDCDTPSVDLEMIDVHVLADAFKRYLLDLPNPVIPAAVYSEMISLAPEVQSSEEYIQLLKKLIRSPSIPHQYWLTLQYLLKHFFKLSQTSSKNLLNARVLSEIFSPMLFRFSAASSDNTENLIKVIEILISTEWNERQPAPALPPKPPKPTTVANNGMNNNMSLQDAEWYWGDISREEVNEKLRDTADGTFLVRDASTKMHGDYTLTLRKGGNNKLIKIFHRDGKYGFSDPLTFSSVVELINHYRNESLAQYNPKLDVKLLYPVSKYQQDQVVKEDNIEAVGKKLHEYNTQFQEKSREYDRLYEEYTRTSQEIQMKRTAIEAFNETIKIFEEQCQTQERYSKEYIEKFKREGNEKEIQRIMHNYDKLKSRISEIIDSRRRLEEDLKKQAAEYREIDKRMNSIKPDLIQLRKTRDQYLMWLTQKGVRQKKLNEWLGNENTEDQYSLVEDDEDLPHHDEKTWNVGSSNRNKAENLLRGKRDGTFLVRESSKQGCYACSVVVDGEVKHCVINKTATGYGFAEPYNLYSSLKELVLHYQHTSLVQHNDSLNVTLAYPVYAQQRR", "experiment": "Inhibition of PI3K-P85 phosphorylation in human HT-29 cells at 4 uM incubated for 72 hrs by Western blot analysis", "format": "cell-based"}, "[23]": {"target": "182 kDa tankyrase-1-binding protein (Homo sapiens) (UniProt Q9C0C2)", "sequence (Q9C0C2 whole entry)": "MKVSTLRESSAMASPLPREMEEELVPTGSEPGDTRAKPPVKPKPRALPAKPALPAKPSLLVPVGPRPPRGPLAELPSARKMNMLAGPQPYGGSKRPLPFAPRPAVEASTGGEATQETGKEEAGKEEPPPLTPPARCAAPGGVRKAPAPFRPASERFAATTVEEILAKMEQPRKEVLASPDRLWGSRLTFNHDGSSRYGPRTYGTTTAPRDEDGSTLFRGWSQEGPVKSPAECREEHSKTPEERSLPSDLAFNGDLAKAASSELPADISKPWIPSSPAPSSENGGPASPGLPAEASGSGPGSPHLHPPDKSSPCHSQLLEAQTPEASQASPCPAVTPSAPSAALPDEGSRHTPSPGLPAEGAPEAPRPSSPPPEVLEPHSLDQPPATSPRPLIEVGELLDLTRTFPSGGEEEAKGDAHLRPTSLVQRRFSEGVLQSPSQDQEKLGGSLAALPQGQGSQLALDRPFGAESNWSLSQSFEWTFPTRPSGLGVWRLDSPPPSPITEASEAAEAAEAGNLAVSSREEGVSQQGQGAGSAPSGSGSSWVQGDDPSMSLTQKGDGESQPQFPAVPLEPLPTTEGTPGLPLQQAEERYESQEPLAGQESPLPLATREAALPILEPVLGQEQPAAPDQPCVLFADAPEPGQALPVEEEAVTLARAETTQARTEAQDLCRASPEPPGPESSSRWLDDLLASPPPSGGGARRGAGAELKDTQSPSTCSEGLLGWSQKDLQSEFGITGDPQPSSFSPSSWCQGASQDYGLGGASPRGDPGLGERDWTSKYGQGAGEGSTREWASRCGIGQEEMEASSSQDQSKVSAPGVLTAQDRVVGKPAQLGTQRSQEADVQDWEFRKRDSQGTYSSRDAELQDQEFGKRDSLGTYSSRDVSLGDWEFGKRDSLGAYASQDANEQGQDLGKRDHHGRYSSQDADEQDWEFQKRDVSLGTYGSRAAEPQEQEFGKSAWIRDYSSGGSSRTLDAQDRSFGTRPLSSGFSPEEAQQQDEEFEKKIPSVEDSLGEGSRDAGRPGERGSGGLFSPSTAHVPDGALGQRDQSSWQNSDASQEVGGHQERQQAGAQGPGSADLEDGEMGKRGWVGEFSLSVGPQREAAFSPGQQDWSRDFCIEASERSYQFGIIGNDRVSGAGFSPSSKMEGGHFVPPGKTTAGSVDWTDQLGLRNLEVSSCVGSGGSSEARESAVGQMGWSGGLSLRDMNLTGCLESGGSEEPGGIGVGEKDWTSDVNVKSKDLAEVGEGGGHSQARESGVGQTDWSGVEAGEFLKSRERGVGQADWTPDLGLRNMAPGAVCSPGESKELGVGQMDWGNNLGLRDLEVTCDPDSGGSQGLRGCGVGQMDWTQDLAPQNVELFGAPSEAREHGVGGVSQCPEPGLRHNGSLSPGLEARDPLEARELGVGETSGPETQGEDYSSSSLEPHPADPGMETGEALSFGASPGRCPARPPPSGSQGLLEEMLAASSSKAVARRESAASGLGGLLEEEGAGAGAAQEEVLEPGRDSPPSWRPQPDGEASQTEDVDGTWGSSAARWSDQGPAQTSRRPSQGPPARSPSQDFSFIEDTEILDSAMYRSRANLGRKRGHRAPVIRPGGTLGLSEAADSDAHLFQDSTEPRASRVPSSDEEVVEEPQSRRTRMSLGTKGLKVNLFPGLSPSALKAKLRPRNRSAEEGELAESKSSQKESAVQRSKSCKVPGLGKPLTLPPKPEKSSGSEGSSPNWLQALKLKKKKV", "experiment": "Inhibition of TAB-182 phosphorylation in human HT-29 cells at 4 uM incubated for 72 hrs by Western blot analysis", "format": "cell-based"}, "HT-29 [24]": {"tested_on": "HT-29", "experiment": "Inhibition of AXIN-2 protein expression in human HT-29 cells at 4 uM incubated for 72 hrs by Western blot analysis", "format": "functional, cell-based"}, "HT-29 [25]": {"tested_on": "HT-29", "experiment": "Inhibition of TAB-182 protein expression in human HT-29 cells at 4 uM incubated for 72 hrs by Western blot analysis", "format": "functional, cell-based"}, "HT-29 [26]": {"tested_on": "HT-29", "experiment": "Inhibition of beta-catenin protein expression in human HT-29 cells at 4 uM incubated for 72 hrs by Western blot analysis", "format": "functional, cell-based"}, "HT-29 [27]": {"tested_on": "HT-29", "experiment": "Inhibition of phosphorylated PI3K-p85 protein expression in human HT-29 cells at 4 uM incubated for 72 hrs by Western blot analysis", "format": "functional, cell-based"}, "HT-29 [28]": {"tested_on": "HT-29", "experiment": "Inhibition of PI3K-p85 protein expression in human HT-29 cells at 4 uM incubated for 72 hrs by Western blot analysis", "format": "functional, cell-based"}}, "note": "Calls of active or inactive are those of the source. The calls are words filed in the database; no cut-off is given here.", "data": [{"compound": "COc1ccc(-n2c(SCCc3c[nH]c4ccccc34)nnc2-c2ccncc2)cc1", "values": [{"measurement": "Activity", "setting": "HT-29 [1]", "result": 59.672, "unit": "%"}, {"measurement": "Activity", "setting": "HT-29 [2]", "result": 9.899, "unit": "%"}, {"measurement": "Activity", "setting": "HT-29 [3]", "result": 1.225, "unit": "%"}, {"measurement": "Activity", "setting": "HT-29 [4]", "result": "Active"}, {"measurement": "Activity", "setting": "HT-29 [5]", "result": "Active"}, {"measurement": "Activity", "setting": "HT-29 [6]", "result": "Active"}, {"measurement": "inhibition", "setting": "HT-29 [7]", "result": "Active"}, {"measurement": "inhibition", "setting": "HT-29 [8]", "result": "Active"}, {"measurement": "inhibition", "setting": "HT-29 [9]", "result": "Active"}, {"measurement": "inhibition", "setting": "HT-29 [10]", "result": "Active"}]}, {"compound": "Fc1ccccc1-n1c(SCCc2c[nH]c3ccccc23)nnc1-c1ccncc1", "values": [{"measurement": "Activity", "setting": "HT-29 [11]", "result": 7.976, "unit": "%"}, {"measurement": "Activity", "setting": "HT-29 [12]", "result": 0.854, "unit": "%"}, {"measurement": "Activity", "setting": "HT-29 [13]", "result": "Active"}, {"measurement": "Activity", "setting": "HT-29 [14]", "result": 1.526, "unit": "%"}, {"measurement": "inhibition", "setting": "HT-29 [15]", "result": "Active"}, {"measurement": "inhibition", "setting": "HT-29 [16]", "result": "Active"}, {"measurement": "inhibition", "setting": "HT-29 [17]", "result": "Active"}, {"measurement": "inhibition", "setting": "HT-29 [18]", "result": "Active"}, {"measurement": "inhibition", "setting": "HT-29 [19]", "result": "Active"}]}, {"compound": "COc1cccc(-n2c(SCCc3c[nH]c4ccccc34)nnc2-c2ccncc2)c1", "values": [{"measurement": "Activity", "setting": "HT-29 [20]", "result": 20.837, "unit": "%"}, {"measurement": "Activity", "setting": "HT-29 [21]", "result": "Active"}, {"measurement": "inhibition", "setting": "[22]", "result": "Active"}, {"measurement": "inhibition", "setting": "[23]", "result": "Active"}, {"measurement": "inhibition", "setting": "HT-29 [24]", "result": "Active"}, {"measurement": "inhibition", "setting": "HT-29 [25]", "result": "Active"}, {"measurement": "inhibition", "setting": "HT-29 [26]", "result": "Active"}, {"measurement": "inhibition", "setting": "HT-29 [27]", "result": "Active"}, {"measurement": "inhibition", "setting": "HT-29 [28]", "result": "Active"}]}]}
